Results taken from PMC7867784 (Translational Lung Cancer Research, 2021).

System: Japanese patients with RET-rearranged NSCLC
Assay: ALL-RET phase 1/2 trial: safety
Type: in vivo, human
Procedure, shortened: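 Adverse events were graded by NCI CTCAE v4.0, with causal relation to treatment recorded separately. Dose finding used a 3+3 de-escalation design with 3–6 patients per cohort. DLT was evaluated over the first 21-day cycle and defined as grade ≥4 thrombopenia, grade ≥3 febrile neutropenia, grade ≥4 neutropenia lasting ≥4 days, or grade ≥3 non-hematologic toxicity, with specified exceptions. Follow-up ran until January 2019.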

[1] = 600 mg BID (N=6), dose limiting toxicity
[2] = Japanese patients with RET-rearranged NSCLC

## CCc1cc2c(cc1N1CCC(N3CCOCC3)CC1)C(C)(C)c1[nH]c3cc(C#N)ccc3c1C2=O [alectinib]
600 mg BID (N=6)
  Constipation, any grade, number [causally related]: 4 [4]
  Constipation, any grade, percent: 66.7%
  Constipation, grade 1–2, number (total): 4 [4]
  Constipation, grade 1–2, number [causally related]: 4 [4]
  Constipation, grade 3, number: 0
  Constipation, grade 4, number: 0
  Creatine phosphokinase increase, any grade, number (total): 2 [2]
  Creatine phosphokinase increase, any grade, number [causally related]: 2 [2]
  Creatine phosphokinase increase, any grade, percent: 33.3%
  Creatine phosphokinase increase, grade 1–2, number (total): 1[1]
  Creatine phosphokinase increase, grade 1–2, number [causally related]: 1[1]
  Creatine phosphokinase increase, grade 4, number: 0
  Creatinine increase, any grade, number (total): 2 [2]
  Creatinine increase, any grade, number [causally related]: 2 [2]
  Creatinine increase, any grade, percent: 33.3%
  Creatinine increase, grade 1–2, number (total): 2[2]
  Creatinine increase, grade 1–2, number [causally related]: 2[2]
  Creatinine increase, grade 3, number: 0
  Creatinine increase, grade 4, number: 0
  Dysgeusia, any grade, number (total): 2 [2]
  Dysgeusia, any grade, number [causally related]: 2 [2]
  Dysgeusia, any grade, percent: 33.3%
  Dysgeusia, grade 1–2, number (total): 2 [2]
  Dysgeusia, grade 1–2, number [causally related]: 2 [2]
  Dysgeusia, grade 3, number: 0
  Dysgeusia, grade 4, number: 0
  Erythema multiforme, any grade, number (total): 1 [1]
  Erythema multiforme, any grade, number [causally related]: 1 [1]
  Erythema multiforme, any grade, percent: 16.7%
  Erythema multiforme, grade 1–2, number: 0
  Erythema multiforme, grade 4, number: 0
  Hepatic function abnormal, any grade, number (total): 2 [2]
  Hepatic function abnormal, any grade, number [causally related]: 2 [2]
  Hepatic function abnormal, any grade, percent: 33.3%
  Hepatic function abnormal, grade 1–2, number (total): 1 [1]
  Hepatic function abnormal, grade 1–2, number [causally related]: 1 [1]
  Hepatic function abnormal, grade 4, number: 0
  Lymphocyte decrease, any grade, number (total): 1 [1]
  Lymphocyte decrease, any grade, number [causally related]: 1 [1]
  Lymphocyte decrease, any grade, percent: 16.7%
  Lymphocyte decrease, grade 1–2, number: 0
  Lymphocyte decrease, grade 3, number: 0
  Lymphocyte decrease, grade 4, number (total): 1 [1]
  Lymphocyte decrease, grade 4, number [causally related]: 1 [1]
  Myalgia, any grade, number (total): 3 [3]
  Myalgia, any grade, number [causally related]: 3 [3]
  Myalgia, any grade, percent: 50.0%
  Myalgia, grade 1–2, number (total): 3 [3]
  Myalgia, grade 1–2, number [causally related]: 3 [3]
  Myalgia, grade 3, number: 0
  Myalgia, grade 4, number: 0
  Oedema peripheral, any grade, number (total): 2 [2]
  Oedema peripheral, any grade, number [causally related]: 2 [2]
  Oedema peripheral, any grade, percent: 33.3%
  Oedema peripheral, grade 1–2, number (total): 2 [2]
  Oedema peripheral, grade 1–2, number [causally related]: 2 [2]
  Oedema peripheral, grade 3, number: 0
  Oedema peripheral, grade 4, number: 0
  Rash, any grade, number (total): 1 [1]
  Rash, any grade, number [causally related]: 1 [1]
  Rash, any grade, percent: 16.7%
  Rash, grade 1–2, number: 0
  Rash, grade 4, number: 0
  Thromboembolic event, any grade, number (total): 1 [1]
  Thromboembolic event, any grade, number [causally related]: 1 [1]
  Thromboembolic event, any grade, percent: 16.7%
  Thromboembolic event, grade 1–2, number: 0
  Thromboembolic event, grade 4, number: 0
[1]
  Creatine phosphokinase increase, grade 3, number (total): 1[1]*
  Creatine phosphokinase increase, grade 3, number [causally related]: 1[1]*
  Erythema multiforme, grade 3, number (total): 1 [1]*
  Erythema multiforme, grade 3, number [causally related]: 1 [1]*
  Hepatic function abnormal, grade 3, number (total): 1 [1]*
  Hepatic function abnormal, grade 3, number [causally related]: 1 [1]*
  Rash, grade 3, number (total): 1 [1]*
  Rash, grade 3, number [causally related]: 1 [1]*
  Thromboembolic event, grade 3, number (total): 1 [1]*
  Thromboembolic event, grade 3, number [causally related]: 1 [1]*
600 mg BID, out of 6 patients
  patients whose treatment was discontinued due to DLTs: 2
[2]
  MTD (maximum tolerated dose): 450 mg BID
  recommended dose (RD) for phase 2: 450 mg BID
Cohort 1, 600 mg BID
  DLTs observed in case S1-3: grade 3 rash and hepatic function abnormal
  DLTs observed in case S1-4: grade 3 erythema multiforme and thromboembolic event
Phase 1 cohort 1, 600 mg BID, 6 patients
  number of dose-limiting toxicities (DLTs): 5
Phase 1 cohort 1, 600 mg BID, of 6 patients
  patients with DLTs: 3
Phase 1 cohort 2, 450 mg BID, 3 patients
  DLTs: no DLTs
Phase 2, 450 mg BID
  grade 3 adverse events including pneumonitis: 4%
